Measured values taken from ChEMBL document CHEMBL1156215, “Homoisoflavonoid derivatives from the roots of Ophiopogon japonicus and their in vitro anti-inflammation activity” (Bioorg Med Chem Lett, 2010).

How the values were obtained:
[1] = Cytotoxicity against human BEAS2B cells at 25 uM after 48 hrs by MTT assay; assay type: cell-based; settings: beas-2b
How it was run: (§1)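 BEAS-2B viability by MTT after 48 h exposure to compound, with or without IL-4.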

[2] = Antiinflammatory activity in human BEAS2B cells assessed as inhibition of IL4-induced eotaxin production at 25 uM after 48 hrs by ELISA treated 2 hrs before IL4 challenge; assay type: functional, BEAS-2B
How it was run: (§2)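 BEAS-2B cells in RPMI-1640 with 10% FBS at 37 °C, 5% CO2, plated at 5 × 10^5/mL, switched to serum-free RPMI at 80% confluence. Pretreated 2 h with compound (1.0–25.0 μM), then IL-4 (20 ng/mL) alone. Supernatant eotaxin measured by sandwich ELISA after 48 h. Values are the mean of three experiments.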

BEAS-2B [3] = assay: Antiinflammatory activity in human BEAS2B cells assessed as inhibition of IL4-induced eotaxin production after 48 hrs by ELISA treated 2 hrs before IL4 challenge; assay type: functional, cell-based; how it was run: as §2
[4] = Cytotoxicity against human BEAS2B cells at 25 uM after 48 hrs by MTT assay in the presence of IL4; assay type: cell-based; settings: beas-2b; how it was run: as §1
BEAS-2B [5] = assay: Antiinflammatory activity in human BEAS2B cells assessed as inhibition of IL4 and TNF-alpha-induced eotaxin production after 48 hrs by ELISA treated 2 hrs before IL4 challenge; assay type: functional, cell-based
[6] = Antiinflammatory activity in human BEAS2B cells assessed as reduction in IL4 and TNF-alpha-induced eotaxin production at 25 uM after 48 hrs by ELISA treated 2 hrs before IL4 challenge (RVb=456.2 pg/ml)

SMILES | Activity [1] | Activity [2] [pg/mL] | Activity (BEAS-2B [3]) | Activity [4] | Activity (BEAS-2B [5]) | Activity [6] [pg/mL]
COc1c(C)c(O[C@@H]2O[C@H](CO)[C@@H](O)[C@H](O)[C@H]2O)c(C=O)c2c1C(=O)[C@H](Cc1ccc3c(c1)OCO3)CO2 [OPHIOPOGOSIDE B] | Non-toxic | 25.5 | Dose-dependent effect | Non-toxic | – | –
Cc1c(O)c2c(c(C=O)c1O[C@@H]1O[C@H](CO)[C@@H](O)[C@H](O)[C@H]1O)OC[C@@H](Cc1ccc3c(c1)OCO3)C2=O [OPHIOPOGOSIDE A] | Non-toxic | 28.5 | Dose-dependent effect | Non-toxic | Dose-dependent effect | –
COc1ccc(C[C@@H]2COc3c(OC)c(O)c(C)c(O)c3C2=O)c(O)c1O [OPHIOPOGONANONE G] | Non-toxic | 30.8 | Dose-dependent effect | Non-toxic | – | –
COc1ccc2ccc(=O)oc2c1CC=C(C)C [OSTHOLE] | – | – | – | – | – | 80.5
